This note sets out measurements from ChEMBL document CHEMBL1143009, “D- and L-2',3'-didehydro-2',3'-dideoxy-3'-fluoro-carbocyclic nucleosides: synthesis, anti-HIV activity and mechanism of resistance” (J Med Chem, 2007).

Data set [1] relates to PBMC. Put plainly: Cytotoxicity against human PBMC. Format: cell-based.
The subject of data set [2] is Human immunodeficiency virus 1. Put plainly: Antiviral activity against HIV1 LAV1 in human PBM cells by RT assay. Format: functional, organism-based. Conditions: for EC50 / EC90: Human immunodeficiency virus 1, LAV1, PBMC. In short, it runs like this: (§1)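 Human PBM cells were infected with HIV-1. The strain was LAI by default, or xxBRU where indicated. Antiviral activity was reported as EC50 and EC90.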

Data set [3] has as its system Vero. Put plainly: Cytotoxicity against African green monkey Vero cells. The class given is cell-based. To be noted: chlorocebus sabaeus.
Data set [4] relates to Human immunodeficiency virus 1. Put plainly: Ratio of EC50 for lamivudine-resistant HIV1 M184V mutant to EC50 for HIV1 […]. Format: functional. A digest of the protocol:
(§2)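 Human PBM cells infected with lamivudine-resistant HIV-1 M184V and, in parallel, wild-type HIV-1 (xxBRU where footnoted, otherwise LAI). EC50 was determined for each virus, and the mutant EC50 was divided by the wild-type EC50. Carbovir served as positive control.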

The subject of data set [5] is Human immunodeficiency virus 1. Nature of the data set: Antiviral activity against lamivudine-resistant HIV1 M184V mutant in human PBMC cells by RT assay. The class given is functional, organism-based. In short, it runs like this: as §2
Data set [6] has as its system Human immunodeficiency virus 1. Put plainly: Antiviral activity against HIV1 xxBRU in human PBM cells by RT assay. The class given is functional, organism-based. A digest of the protocol:
as §1

Setting [7] is: Human immunodeficiency virus 1, PBMC.
Where [8] appears, read: Human immunodeficiency virus 1, xxBRU, PBMC.

A word on the EC50: it is the midpoint of the concentration-response curve. By EC90 is commonly meant the point of the concentration-response curve where the effect stands at 90%.

As to `OC[C@H]1C[C@H](n2cnc3c(O)ncnc32)C=C1F`, the Activity in data set [1] was above 100 µM. In data set [2], this compound showed an ED90 above 100 µM and an EC50 above 100 µM. This compound also returned an Activity in data set [3] above 100 µM.

The compound `Nc1nc2c(ncn2[C@@H]2C=C(F)[C@@H](CO)C2)c(=O)[nH]1` came in with an Activity in data set [1] above 100 µM. In data set [2], this compound returned an EC50 of 20.7 µM and an EC90 above 100 µM. In data set [3], this compound had an Activity above 100 µM.

`Nc1ncnc2c1ncn2[C@@H]1C=C(F)[C@@H](CO)C1` registered an Activity in data set [1] above 100 µM. In data set [2], this compound registered an EC50 of 10.3 µM and a 90% effect concentration (EC90) of 33.5 µM. The compound also registered an Activity in data set [3] above 100 µM.

As to `Nc1ccn([C@@H]2C[C@@H](CO)C(F)(F)C2)c(=O)n1`, the Activity in data set [1] and in data set [3] was above 100 µM each time. For the same compound, in data set [2], the ED90 was above 100 µM. The same compound gave an EC50 in data set [2] above 100 µM.

With `Nc1nc2c(ncn2[C@H]2C=C(F)[C@H](CO)C2)c(=O)[nH]1`, the Ratio in data set [4] worked out at 38.8. In data set [5], this compound gave an ED90 of 14.9 µM. For the same compound, the EC50 in data set [5] (setting [7]) came to 3800 nM; in data set [6] (setting [8]), 98 nM; in data set [2], 0.41 µM. In addition, the values for the 90% effect concentration (EC90) in data set [6] (setting [8]) and in data set [2] were 580 nM and 2.8 µM, respectively. Also, the Activity is 21.1 µM in data set [1] and above 100 µM in data set [3].

In turn, `Nc1ccn([C@@H]2C=C(F)[C@@H](CO)C2)c(=O)n1` yielded an Activity in data set [1] above 100 µM. In data set [2], the half-maximal effective concentration (EC50) was 7.1 µM and the EC90 was found to be 72 µM. In addition, the Activity in data set [3] is above 100 µM.

In the case of `Nc1ncnc2c1ncn2[C@H]1C=C(F)[C@H](CO)C1`, the Activity in data set [1] is above 100 µM. In data set [2], this compound returned a half-maximal effective concentration (EC50) of 14.8 µM and an EC90 of 40.6 µM. Further, in data set [3], the Activity is above 100 µM.

`OC[C@@H]1C[C@@H](n2cnc3c(O)ncnc32)C=C1F` displayed an Activity in data set [1] above 100 µM. Moreover, in data set [2], the ED90 was above 100 µM and the EC50 was above 100 µM. The compound also registered an Activity in data set [3] above 100 µM.

As for `Nc1ccn([C@H]2C=C(F)[C@H](CO)C2)c(=O)n1`, the Activity in data set [1] is above 100 µM. Further, in data set [2], the ED90 was above 100 µM and the EC50 is above 100 µM. For the same compound, the Activity in data set [3] was above 100 µM.

Consider `Nc1nc2c(ncn2[C@@H]2C[C@@H](CO)C(F)(F)C2)c(=O)[nH]1`, for which the Activity in data set [1] and in data set [3] was above 100 µM each time. Also, the ED90 in data set [2] is above 100 µM. The same compound showed an EC50 in data set [2] above 100 µM.

On to `Cc1cn([C@@H]2C[C@@H](CO)C(F)(F)C2)c(=O)[nH]c1=O`, for which the Activity in data set [1] and in data set [3] was above 100 µM each time. In data set [2], this compound yielded an ED90 above 100 µM. For the same compound, the EC50 in data set [2] was above 100 µM.

Consider `Nc1ncnc2c1ncn2[C@@H]1C[C@@H](CO)C(F)(F)C1`, for which the Activity was 95.1 µM in data set [1] and above 100 µM in data set [3]. In data set [2], this compound displayed an ED90 above 100 µM. In addition, the EC50 in data set [2] is above 100 µM.

Regarding `Cc1cn([C@@H]2C=C(F)[C@@H](CO)C2)c(=O)[nH]c1=O`, in data set [1], the Activity was above 100 µM. In data set [2], this compound registered a half-maximal effective concentration (EC50) of 6.4 µM and an EC90 above 100 µM. For the same compound, the Activity in data set [3] is above 100 µM.

`OC[C@@H]1C[C@@H](n2cnc3c(O)ncnc32)CC1(F)F`: the Activity in data set [1] is above 100 µM. For the same compound, in data set [2], the ED90 was above 100 µM and the concentration giving a half-maximal response (EC50) is above 100 µM. In data set [3], this compound showed an Activity above 100 µM.

As to `Cc1cn([C@H]2C=C(F)[C@H](CO)C2)c(=O)[nH]c1=O`, the Activity in data set [1] was above 100 µM. In data set [2], this compound returned an EC50 of 68.8 µM and an EC90 above 100 µM. The Activity in data set [3] was above 100 µM.

Regarding `Nc1nc2c(ncn2[C@H]2C=C[C@@H](CO)C2)c(=O)[nH]1` [CARBOVIR], the Ratio in data set [4] came out at 2.3. Moreover, in data set [5] (setting [7]), a half-maximal response (EC50) required 200 nM and it took 1100 nM to reach the 90% level (EC90). In addition, the ED90 in data set [6] was 0.27 µM. This compound also gave an EC50 in data set [6] (setting [8]) of 87 nM.
